# TbHK1 inh = Trypanosoma brucei hexokinase 1 inhibitors, primary screen, biochemical, G6PDH-coupled NADH absorbance, MLSCN library | hexokinase 1 [Trypanosoma brucei] | recombinant TbHK1, G6PDH-coupled NADH A340 | inhibition, % at 10 µM | 220,000 compounds, 0.11% hits | AID 1430, 2008;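 active = inhibition of 50% or more in the single-dose primary screen; inactive = inhibition below 50%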
# Diaphorase act = compounds boosting diaphorase resazurin reduction – biochemical, uHTS, resorufin fluorescence, counter-screen for diaphorase-coupled primary assays, primary screen; activation factor at 20 µM; 190,000 compounds, 0.005% hits; Diaphorase/resazurin coupled assay, 16 min; active compounds read high; 1 = vehicle wells, 0 = NADH-free wells; AID 1229, 2008;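 active = diaphorase activity raised at least twofold by the compound at 20 µM; inactive = activation factor below 2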
#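 Assay system: bacterial diaphorase enzyme (C. kluyveri) / Input: enzyme 0.07 U/mL final / Medium: 50 mM HEPES pH 7.4 with 4.542 mM MgCl2, 0.005% Tween 20 / Doses: single compound dose of 20 µM, 1% DMSO final / Incubation: 16 min enzyme reaction, ambient temperature / Signal: fluorescence, excitation 544 nm and emission 590 nm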
# PMI activator = activators of human PMI, primary screen, biochemical, fluorescence intensity, near-Km mannose 6-phosphate | 190,000 compounds, 0.005% hits | purified human PMI, coupled resazurin fluorescence, 20 min; active compounds read high; 1 = vehicle control, 0 substrate-free wells | activation factor at 20 µM | Mannose-6-phosphate isomerase (Homo sapiens), P34949;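 active = activation factor of 2 or more at 20 µM, relative to plate controls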
# Target sequence (P34949 whole entry, looked up): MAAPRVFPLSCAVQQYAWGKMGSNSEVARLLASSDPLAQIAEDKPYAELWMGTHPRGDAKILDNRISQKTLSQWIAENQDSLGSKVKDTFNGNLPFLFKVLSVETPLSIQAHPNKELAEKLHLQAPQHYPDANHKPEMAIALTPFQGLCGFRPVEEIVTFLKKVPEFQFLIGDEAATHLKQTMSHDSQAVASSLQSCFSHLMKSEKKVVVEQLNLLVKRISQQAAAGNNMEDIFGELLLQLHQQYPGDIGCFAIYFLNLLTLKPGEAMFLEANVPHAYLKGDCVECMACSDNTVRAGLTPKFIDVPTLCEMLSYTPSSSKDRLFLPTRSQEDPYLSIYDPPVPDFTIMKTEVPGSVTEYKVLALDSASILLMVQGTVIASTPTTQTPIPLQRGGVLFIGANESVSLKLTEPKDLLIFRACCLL
# G6PDH counter = L. mesenteroides G6PDH inhibitors, counter-screen for G6PDH-coupled screening assays, biochemical, Leuconostoc mesenteroides enzyme. Purified L. mesenteroides G6PDH, diaphorase/resazurin coupled fluorescence, 45 min. inhibition, % at 5 µM. 200,000 compounds, 0.12% hits; in the data active = inhibition above about 50%
# PMI act satM6P = human PMI activators, high substrate, primary screen, biochemical, fluorescence intensity, near-saturating mannose 6-phosphate. Mannose-6-phosphate isomerase (Homo sapiens), P34949. coupled PMI enzyme assay, resazurin fluorescence, 20 min; active compounds read high; 1 = untreated enzyme, 0 = substrate-free blank. activation factor at 20 µM. 190,000 compounds, 0.34% hits. AID 1216, 2008;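 active = activation factor of 2 or more at 20 µM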
#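 Material: human phosphomannose isomerase with PGI, G6PDH, diaphorase coupling enzymes. Quantity: 15 ng/mL PMI. Medium: HEPES pH 7.4 buffer with MgCl2 and Tween-20. Reagent: Near-saturating mannose-6-phosphate, 1.0 mM. Compound: 20 µM single dose. Times: enzyme reaction with compound 20 min at room temperature. Detection: resorufin fluorescence at Ex 544/Em 590 nm.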
# Diaph inh CS = diaphorase inhibitors and chemical oxidizers, primary screen, counter-screen for diaphorase-coupled primary assays, biochemical, uHTS, resorufin fluorescence. diaphorase resazurin-to-resorufin fluorescence, NADH, 16 min; bacterial (C. kluyveri) enzyme, not human. inhibition, % at 20 µM. 190,000 compounds, 0.69% hits. AID 1217, 2008;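 active = primary screen inhibition at 20 µM above a set limit, cut at about 50% in these data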;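 also: plate controls were DMSO with full reaction for no effect and wells lacking NADH for full effect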
#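 Test system: bacterial diaphorase enzyme (C. kluyveri); Quantity: 0.14 U/mL diaphorase, enzyme working solution; Times: reaction incubation of 16 min at room temperature; Measured by: fluorescence of resorufin formed from resazurin, Ex 544/Em 590 nm; Benchmarks: positive control minus NADH, DMSO neutral control.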
# * marks the source's active call; other numbers are inactive results; / = not tested or not shown. An excerpt weighted towards active compounds, which were near 1.1% of everything screened.
SMILES,TbHK1 inh,Diaphorase act,PMI activator,G6PDH counter,PMI act satM6P,Diaph inh CS
O=[N+]([O-])c1ccc(O)c2ncccc12,11,0.7,1.1,66*,0.9,30
CS(=O)(=O)N1CCN(c2ccc([N+](=O)[O-])c(SCc3ccco3)c2)CC1,-1,0.4,0.9,13,0.6,57*
Cc1nc(N)nc(N)c1/C=C/C(C)(C)c1ccc(Cl)cc1,9,1.2,1.1,0,1,-18
O=C(CCl)N(c1ccccc1)C1CCCCC1,-1,1.2,1.3,8,1.2,-17
O=C(O)c1ccccc1C(=O)NNc1ccc(Cl)cc1Cl,0,1,1.7,5,2.7*,4
Cn1cccc1/C=N/n1c(-c2ccc(Cl)cc2Cl)n[nH]c1=S,-15,0.3,0.8,-12,0.8,72*
COc1ccc(S(=O)(=O)Nc2ccc(O)c(Sc3ncn[nH]3)c2)cc1,-4,0.8,0.9,4,0.9,15
Cc1cccc(CSc2nc(N)c(C#N)c(-c3cccs3)c2C#N)c1,8,0.8,0.9,4,0.9,18
Nc1nc(COc2ccccc2C=O)nc(Nc2ccccc2)n1,3,/,/,/,/,/
CCN(Cc1ccccc1)c1ccc(/C=N/NS(=O)(=O)c2cccc([N+](=O)[O-])c2)cc1,-12,0.8,1.5,0,2*,20
Cc1cccnc1NC1OC(=O)c2ccccc21 (configuration not stated),8,1,1,2,1,4
CC1(C)Cc2ccccc2C2=NNC(=O)C2=N1,22,0.3,0.2,52*,0.2,69*
COc1cc2[nH]c(=S)nc(NC3CCCC3)c2cc1OC,-17,1,1.8,-1,2.5*,3
Nc1ccc(S(=O)(=O)NNC(=O)C(=O)NNc2ccccc2)cc1,4,1,1.6,4,2.3*,4
O=C(Cc1cnn(-c2ccccc2)c1)c1ccc(O)c(O)c1O,-22,0.3,0.3,18,0.3,69*
c1ccc(Nc2ccc3c4c(cccc24)CC3)cc1,0,0.9,0.9,6,0.8,6
CC(=O)c1ccc(NC(=O)c2ccc(C)c(Br)c2)cc1,5,0.1,1,8,1,94*
CCCC(=O)NC(c1ccco1)c1cc([N+](=O)[O-])c2cccnc2c1O (configuration not stated),-5,0.6,1.2,56*,0.9,38
Cc1nc(-c2ccc(Cl)cc2)sc1C1(C)CC(c2cccc([N+](=O)[O-])c2)=NO1 (configuration not stated),-8,/,/,/,/,/
CCOc1ccc(/C=N/O)cc1,-5,0.9,0.9,-3,1.1,9
Cc1ccc(O)c(NC2=C(Cl)C(=O)N(Cc3ccccc3)C2=O)c1,-2,0.5,0.7,12,0.8,51*
COc1ccc(C(=O)CSc2nnc(-c3ccco3)c(-c3ccco3)n2)cc1,-1,0.4,1.1,19,0.7,62*
ClCc1nnc(-c2cc3c(s2)CCCC3)o1,0,0.9,1.2,12,1.2,7
Cc1cccc(NC(=O)CC2Nc3cccc4cccc(c34)NC2=O)c1 (configuration not stated),-12,0.3,0.7,30,0.9,68*
COc1cccc(/C=N/N2CCOCC2)c1O,-6,0.8,1,2,1,20
SMILES,TbHK1 inh,Diaphorase act,PMI activator,G6PDH counter,PMI act satM6P,Diaph inh CS
Oc1ccc(/C=N/Nc2cc(N3CCCC3)nc(N3CCCC3)n2)cc1,-10,0.8,0.7,52*,0.4,24
Nc1ccc2c3c(cccc13)CC2,-14,0.4,0.5,40,0.4,56*
O=C(COc1cccnc1[N+](=O)[O-])NCc1ccco1,0,1,1,1,0.3,3
O=C(/C=C1\NCC2c3ccccc3CCN2C1=O)c1ccccc1 (configuration not stated),10,1.1,1.7,-3,2.6*,-6
CCc1nc(NC(C)(C)C)c2cnn(-c3ccccc3)c2n1,-10,/,/,/,/,/
Cc1ccc(Cl)cc1NC1=C/C(=N\S(=O)(=O)c2cccs2)c2ccccc2C1=O,-13,0.7,0.7,54*,0.8,30
O=C(NCCCO)Nc1ccc2nc(-c3ccco3)c(-c3ccco3)nc2c1,-7,0.4,1.1,29,1.3,60*
COc1ccc(-n2nc3c(N)n[nH]c3cc2=O)cc1,-14,0.7,1.6,7,2*,30
C=CCn1c(SCC(=O)c2ccc(O)c(O)c2)nnc1-c1ccccc1OC,37,0.4,0.7,10,0.8,64*
Cc1cc(C)c2c(c1)[C@@H]1C=CC[C@@H]1[C@H](c1ccc(S(=O)(=O)N3CCOCC3)cc1)N2,-9,0.8,1.5,-2,2.2*,23
CCOc1ccc(NC(=O)CC2Nc3ccccc3NC2=O)cc1 (configuration not stated),-9,0.9,0.9,-1,0.9,11
CCN(CC)N=Nc1[nH]nc2nc(C)cc(C)c12,-13,0.9,1.4,-4,2*,11
COc1ccccc1CCc1nnc(CCC(=O)NC(C)Cc2cccnc2)o1 (configuration not stated),-3,1.1,1,8,1.1,-7
COc1ccc2[nH]c(C)c(C(=O)CN(C)CC3OCCO3)c2c1,-8,/,/,/,/,/
CN(C)c1ccc(/C=N/Nc2ccc(-n3ccnc3)nn2)cc1,-53,1,1.7,-2,2.2*,3
O=c1[nH]oc2cc(Cl)ccc12,-11,/,/,/,/,/
O=C(CCc1nnc(CCCCc2ccccc2)o1)N1CCCCC1CCO (configuration not stated),1,/,/,/,/,/
CCCCC(=O)Nc1ccc(C(=O)NNC(=O)c2ccc(C)c(Br)c2)cc1,4,1.1,0.9,-8,0.9,-7
O=C(N/N=C/c1ccc(O)c(O)c1O)/C(=C/c1ccc([N+](=O)[O-])cc1)NC(=O)c1ccccc1,-6,0.3,0.3,2,0.3,74*
C#CCNC(=O)C1=C[C@@H](c2ccccc2)C[C@@H](OCc2ccc(CO)cc2)O1,-11,0.4,0.9,8,0.7,56*
CCC(=O)Nc1ccc(OC)cc1OC,5,1,1,-2,1,3
Cc1cc(=O)n2cccc(O)c2n1,-7,0.4,0.3,56*,0.3,63*
O=C(NC1CCCCC1)C(c1ccc(O)c(O)c1)N(C(=O)Cn1nnc2ccccc21)c1cccc(O)c1 (configuration not stated),-6,0.4,0.5,17,0.8,56*
COc1ccccc1N/N=C/c1ccc2c(c1)OCO2,-5,0.7,1.5,16,2.3*,27
